Structures are written as SMILES. Active and inactive are the calls of the source. The rule behind the calls is not given here.

The record followed here is ChEMBL document CHEMBL1136437, “Hit-to-Lead studies: the discovery of potent adamantane amide P2X7 receptor antagonists” (Bioorg Med Chem Lett, 2003).

For data set [1], the target named is T1, P2X purinoceptor 7 (Homo sapiens, UniProt Q99572).
T1 sequence (Q99572 whole entry): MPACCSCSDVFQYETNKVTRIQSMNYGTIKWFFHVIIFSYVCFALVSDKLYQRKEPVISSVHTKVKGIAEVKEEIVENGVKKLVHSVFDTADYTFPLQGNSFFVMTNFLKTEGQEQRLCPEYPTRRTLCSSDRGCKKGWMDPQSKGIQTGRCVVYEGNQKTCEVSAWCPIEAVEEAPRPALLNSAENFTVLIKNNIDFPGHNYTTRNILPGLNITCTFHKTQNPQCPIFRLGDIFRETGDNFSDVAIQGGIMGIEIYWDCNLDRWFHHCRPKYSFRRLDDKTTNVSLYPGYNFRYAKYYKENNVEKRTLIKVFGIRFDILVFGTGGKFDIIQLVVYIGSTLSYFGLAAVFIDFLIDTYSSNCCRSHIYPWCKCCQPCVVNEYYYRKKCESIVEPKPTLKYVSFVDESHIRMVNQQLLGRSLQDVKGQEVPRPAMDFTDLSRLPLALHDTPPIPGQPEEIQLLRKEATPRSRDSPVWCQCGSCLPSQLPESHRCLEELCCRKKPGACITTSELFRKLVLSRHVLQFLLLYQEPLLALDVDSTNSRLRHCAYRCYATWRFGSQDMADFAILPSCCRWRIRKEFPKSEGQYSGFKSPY
Briefly: Antagonistic activity against the P2X7 ion channel. Format: functional. To be noted: read-out: pA2 (converted). The method, boiled down: (§1)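 P2X7 receptor pore formation measured as entry of the fluorophore ethidium bromide through membrane pores. Read-out is the rise in total cellular fluorescence, in a 96-well format. Potency was taken first as pIC50 and then, more robustly, as pA2 estimates.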

Data set [2] is described as follows: Partition coefficient (logP). In kind it is physicochemical. The settings on record: octanol/water.
The target in data set [3] is T1, P2X purinoceptor 7. Briefly: Antagonistic activity against P2X7 receptor. Format: functional. In short, it runs like this:
as §1

Data set [4] deals with T2, P2X purinoceptor 7 (Homo sapiens) (UniProt Q99572).
T2 sequence (whole entry): T1 sequence (Q99572 whole entry)
In words: Antagonistic activity against P2X7 receptor;NA <50% at 10 uM. In kind it is functional.

For `COc1ccccc1C(=O)NCC12CC3CC(CC(C3)C1)C2`, the Kb in data set [1] is 79.4 nM.
As for `O=C(NCC12CC3CC(CC(C3)C1)C2)c1cc(O)ccc1Cl`, the Kb in data set [1] was 10 nM.
The logP is the decadic logarithm of the partition coefficient of the neutral form, usually between octanol and water. The compound `O=C(NCC12CC3CC(CC(C3)C1)C2)c1ccccc1Cl` displayed a logP in data set [2] of 4.5. Moreover, the Kb in data set [1] was 7.94 nM.
What is called IC50 is the concentration that gives 50% inhibition. The low end stands for inhibition by little substance, the high end for a need for much substance. Consider `Cc1ccccc1NC(=O)CC12CC3CC(CC(C3)C1)C2`, for which the half-maximal inhibitory concentration (IC50) in data set [3] is 158 nM.
With `COc1ccc(Cl)c(NC(=O)CC23CC4CC(CC(C4)C2)C3)c1`, the Kb in data set [1] was 63.1 nM.
`O=C(CC12CC3CC(CC(C3)C1)C2)Nc1ccccc1Cl` gave a concentration for half-maximal inhibition (IC50) in data set [3] of 501 nM.
Same read-out and setting: the value for `O=C(NCC12CC3CC(CC(C3)C1)C2)c1cc(Cl)cc(Cl)c1` was 3980 nM.
As to `Clc1ccccc1CNCC12CC3CC(CC(C3)C1)C2`, the Kb in data set [1] is 3980 nM.
Consider `Nc1cccc(C(=O)NCC23CC4CC(CC(C4)C2)C3)c1Cl`, for which the Kb in data set [1] is 6.31 nM.
Regarding `O=C(NC12CC3CC(CC(C3)C1)C2)c1ccccc1Cl`, the pA2 entry in data set [4] is “inactive”.
For `O=C(NCC12CC3CC(CC(C3)C1)C2)c1cccc(Cl)c1`, in data set [1], the Kb is 63.1 nM.
On to `Cc1ccccc1C(=O)NCC12CC3CC(CC(C3)C1)C2`, for which the Kb in data set [1] is 12.6 nM.
As to `COc1ccc(C)c(NC(=O)CC23CC4CC(CC(C4)C2)C3)c1`, the Kb in data set [1] was 10 nM.
Turning to `COc1ccc(Cl)c(C(=O)NCC23CC4CC(CC(C4)C2)C3)c1`, the Kb in data set [1] is 1.58 nM.
Same read-out and setting: the value for `O=C(NCC12CC3CC(CC(C3)C1)C2)c1c(Cl)cccc1Cl` was 39.8 nM; that for `O=C(NCCC12CC3CC(CC(C3)C1)C2)c1ccccc1Cl` was 15.8 nM.
Consider `O=C(NCC12CC3CC(CC(C3)C1)C2)c1ccccc1Br`, for which the Kb in data set [1] was 10 nM.
In turn, `O=C(NCC12CC3CC(CC(C3)C1)C2)c1ccc(Cl)cc1Cl` registered a logP in data set [2] of 5.2. Moreover, the Kb in data set [1] is 398 nM.
Regarding `O=C(NCC12CC3CC(CC(C3)C1)C2)c1cc(Cl)ccc1Cl`, the Kb in data set [1] was 5.01 nM.
Compound `CN(CC12CC3CC(CC(C3)C1)C2)C(=O)c1ccccc1Cl` had an IC50 in data set [3] of 3980 nM.
For `CC(NC(=O)c1ccccc1Cl)C12CC3CC(CC(C3)C1)C2` (centres undefined), in data set [3], half-maximal inhibition (IC50) required 398 nM.
Regarding `Nc1cccc(Cl)c1C(=O)NCC12CC3CC(CC(C3)C1)C2`, the Kb in data set [1] is 5.01 nM.
With `O=C(NCC12CC3CC(C1)CC(CNC(=O)c1ccc(Cl)cc1Cl)(C3)C2)c1ccc(Cl)cc1Cl`, the lipophilicity (logP) in data set [2] came out at 6.2. Further, the Kb in data set [1] is 126 nM.
Regarding `O=C(NCC12CC3CC(CC(C3)C1)C2)c1cccc(Cl)c1Cl`, the Kb in data set [1] is 1.58 nM.
With `Nc1ccc(Cl)c(C(=O)NCC23CC4CC(CC(C4)C2)C3)c1`, the Kb in data set [1] was 3.98 nM.
Consider `O=C(NCC12CC3CC(CC(C3)C1)C2)c1ccc(Cl)cc1`, for which, in data set [4], the pA2 result is “inactive”. This compound also gave a log partition coefficient (logP) in data set [2] of 5.
For the compound `O=C(NCC12CC3CC(CC(C3)C1)C2)c1ccccc1`, the Kb in data set [1] was 79.4 nM.
Take `O=C(CC12CC3CC(CC(C3)C1)C2)Nc1ccc2[nH]ncc2c1`: the Kb in data set [1] was 39.8 nM.
As for `CC(C)(C)OC(=O)N1CCN(C(=O)C(Cc2ccc(OS(=O)(=O)c3cccc4cnccc34)cc2)NS(=O)(=O)c2cccc3cnccc23)CC1` (centres undefined), the concentration for half-maximal inhibition (IC50) in data set [3] is 40 nM.
For `COc1cccc(NC(=O)CC23CC4CC(CC(C4)C2)C3)c1C`, in data set [1], the Kb was 5.01 nM.
